In ChEMBL document CHEMBL1125014, “Synthesis and structure-activity relationships of new 9-N-alkyl derivatives of 9(S)-erythromycylamine” (1990):
≈ marks a conversion by molar mass, not a printed value.

What was measured:
Type in all cases: functional
Haemophilus influenzae [1] = assay: MIC value was measured against haemophilus influenzae.
Summary of the method: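 Susceptibility determined by standard agar-dilution method against a panel of bacterial strains.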

Haemophilus influenzae [2] = assay: MIC value was measured against haemophilus influenzae CL
Staphylococcus aureus [3] = assay: Effective dose against mice infected with Staphylococcus aureus after peroral administration (in vivo); conditions: in Mus musculus, po
Streptococcus pneumoniae [4] = assay: Effective dose against mice infected with streptococcus pneumoniae after peroral administration (in vivo); conditions: in Mus musculus, po
Streptococcus pyogenes [5] = assay: Effective dose against mice infected with streptococcus pyogenes after peroral administration (in vivo); conditions: in Mus musculus, po
Staphylococcus aureus [6] = assay: MIC value measured against staphylococcus aureus X1
Streptococcus pyogenes [7] = assay: MIC value measured against streptococcus pyogenes C203
[8] = tested on: Staphylococcus epidermidis; assay: microbe, parasite or virus in culture
Streptococcus pneumoniae [9] = assay: MIC value measured against streptococcus pneumoniae Park1

| SMILES | MIC (Haemophilus influenzae [1]) | MIC (Haemophilus influenzae [2]) | ED50 (Staphylococcus aureus [3]) | ED50 (Streptococcus pneumoniae [4]) | ED50 (Streptococcus pyogenes [5]) | MIC (Staphylococcus aureus [6]) | MIC (Streptococcus pyogenes [7]) | MIC [8] | MIC (Streptococcus pneumoniae [9]) |
| --- | --- | --- | --- | --- | --- | --- | --- | --- | --- |
| CC[C@H]1OC(=O)[C@H](C)[C@@H](OC2CC(C)(OC)C(O)C(C)O2)[C@H](C)[C@@H](OC2OC(C)CC(N(C)C)C2O)[C@](C)(O)C[C@@H](C)[C@H](NCCCC#N)[C@H](C)[C@@H](O)[C@]1(C)O (some centres not stated) | 2 µg/mL (≈ 2.49 µM) | 2 µg/mL (≈ 2.49 µM) | 36 mg/kg | 29 mg/kg | 21 mg/kg | 1 µg/mL (≈ 1.25 µM) | 1 µg/mL (≈ 1.25 µM) | 1 µg/mL (≈ 1.25 µM) | – |
| CC[C@H]1OC(=O)[C@H](C)[C@@H](OC2CC(C)(OC)C(O)C(C)O2)[C@H](C)[C@@H](OC2OC(C)CC(N(C)C)C2O)[C@](C)(O)C[C@@H](C)[C@H](NCCCCCO)[C@H](C)[C@@H](O)[C@]1(C)O (some centres not stated) | 2 µg/mL (≈ 2.44 µM) | 2 µg/mL (≈ 2.44 µM) | > 50 mg/kg | > 50 mg/kg | 43 mg/kg | 0.5 µg/mL (≈ 0.609 µM) | 0.008 µg/mL (≈ 0.00974 µM) | 0.5 µg/mL (≈ 0.609 µM) | 0.008 µg/mL (≈ 0.00974 µM) |
| CC[C@H]1OC(=O)[C@H](C)[C@@H](OC2CC(C)(OC)C(O)C(C)O2)[C@H](C)[C@@H](OC2OC(C)CC(N(C)C)C2O)[C@](C)(O)C[C@@H](C)[C@H](NC)[C@H](C)[C@@H](O)[C@]1(C)O (some centres not stated) | 0.5 µg/mL (≈ 0.668 µM) | 0.5 µg/mL (≈ 0.668 µM) | 44 mg/kg | 35 mg/kg | 21 mg/kg | 1 µg/mL (≈ 1.34 µM) | 0.06 µg/mL (≈ 0.0801 µM) | 0.25 µg/mL (≈ 0.334 µM) | – |
| CC[C@H]1OC(=O)[C@H](C)[C@@H](OC2CC(C)(OC)C(O)C(C)O2)[C@H](C)[C@@H](OC2OC(C)CC(N(C)C)C2O)[C@](C)(O)C[C@@H](C)[C@H](N(C)C2CCCCC2)[C@H](C)[C@@H](O)[C@]1(C)O (some centres not stated) | 32 µg/mL (≈ 38.5 µM) | 32 µg/mL (≈ 38.5 µM) | > 50 mg/kg | > 50 mg/kg | > 50 mg/kg | 16 µg/mL (≈ 19.3 µM) | 1 µg/mL (≈ 1.2 µM) | 8 µg/mL (≈ 9.63 µM) | 0.12 µg/mL (≈ 0.144 µM) |
| CC[C@H]1OC(=O)[C@H](C)[C@@H](OC2CC(C)(OC)C(O)C(C)O2)[C@H](C)[C@@H](OC2OC(C)CC(N(C)C)C2O)[C@](C)(O)C[C@@H](C)C(=O)[C@H](C)[C@@H](O)[C@H]1C (some centres not stated) | – | 4 µg/mL (≈ 5.57 µM) | – | – | – | 0.25 µg/mL (≈ 0.348 µM) | 0.03 µg/mL (≈ 0.0418 µM) | 0.25 µg/mL (≈ 0.348 µM) | – |
| CC[C@H]1OC(=O)[C@H](C)[C@@H](OC2CC(C)(OC)C(O)C(C)O2)[C@H](C)[C@@H](OC2OC(C)CC(N(C)C)C2O)[C@](C)(O)C[C@@H](C)[C@H](N(C)C(C)C)[C@H](C)[C@@H](O)[C@]1(C)O (some centres not stated) | 32 µg/mL (≈ 40.5 µM) | 32 µg/mL (≈ 40.5 µM) | – | – | – | 8 µg/mL (≈ 10.1 µM) | 0.5 µg/mL (≈ 0.632 µM) | 8 µg/mL (≈ 10.1 µM) | 0.5 µg/mL (≈ 0.632 µM) |
| CC[C@H]1OC(=O)[C@H](C)[C@@H](OC2CC(C)(OC)C(O)C(C)O2)[C@H](C)[C@@H](OC2OC(C)CC(N(C)C)C2O)[C@](C)(O)C[C@@H](C)[C@H](NCC2CCCCCCC2)[C@H](C)[C@@H](O)[C@]1(C)O (some centres not stated) | – | – | – | – | – | 1 µg/mL (≈ 1.16 µM) | 0.06 µg/mL (≈ 0.0698 µM) | 0.5 µg/mL (≈ 0.582 µM) | – |
| CCN[C@@H]1[C@H](C)[C@@H](O)[C@](C)(O)[C@@H](CC)OC(=O)[C@H](C)[C@@H](OC2CC(C)(OC)C(O)C(C)O2)[C@H](C)[C@@H](OC2OC(C)CC(N(C)C)C2O)[C@](C)(O)C[C@H]1C (some centres not stated) | 1 µg/mL (≈ 1.31 µM) | 1 µg/mL (≈ 1.31 µM) | 23 mg/kg | 13 mg/kg | 13 mg/kg | 1 µg/mL (≈ 1.31 µM) | 0.12 µg/mL (≈ 0.157 µM) | 1 µg/mL (≈ 1.31 µM) | 0.03 µg/mL (≈ 0.0393 µM) |
| CC[C@H]1OC(=O)[C@H](C)[C@@H](OC2CC(C)(OC)C(O)C(C)O2)[C@H](C)[C@@H](OC2OC(C)CC(N(C)C)C2O)[C@](C)(O)C[C@@H](C)[C@H](NCCC(C)C)[C@H](C)[C@@H](O)[C@]1(C)O (some centres not stated) | 1 µg/mL (≈ 1.24 µM) | 1 µg/mL (≈ 1.24 µM) | 13 mg/kg | 11 mg/kg | 9 mg/kg | 1 µg/mL (≈ 1.24 µM) | 0.06 µg/mL (≈ 0.0745 µM) | 0.25 µg/mL (≈ 0.311 µM) | 0.03 µg/mL (≈ 0.0373 µM) |
| CC[C@H]1OC(=O)[C@H](C)[C@@H](OC2CC(C)(OC)C(O)C(C)O2)[C@H](C)[C@@H](OC2OC(C)CC(N(C)C)C2O)[C@](C)(O)C[C@@H](C)[C@H](NC2CCCC2)[C@H](C)[C@@H](O)[C@]1(C)O (some centres not stated) | 2 µg/mL (≈ 2.49 µM) | 2 µg/mL (≈ 2.49 µM) | 46 mg/kg | 4 mg/kg | 4 mg/kg | 1 µg/mL (≈ 1.25 µM) | 0.06 µg/mL (≈ 0.0747 µM) | 0.5 µg/mL (≈ 0.623 µM) | 0.06 µg/mL (≈ 0.0747 µM) |
| CC[C@H]1OC(=O)[C@H](C)[C@@H](OC2CC(C)(OC)C(O)C(C)O2)[C@H](C)[C@@H](OC2OC(C)CC(N(C)C)C2O)[C@](C)(O)C[C@@H](C)[C@H](NCC(C)(C)CO)[C@H](C)[C@@H](O)[C@]1(C)O (some centres not stated) | 1 µg/mL (≈ 1.22 µM) | 1 µg/mL (≈ 1.22 µM) | > 50 mg/kg | 46 mg/kg | 20 mg/kg | 1 µg/mL (≈ 1.22 µM) | 0.03 µg/mL (≈ 0.0365 µM) | 1 µg/mL (≈ 1.22 µM) | 0.015 µg/mL (≈ 0.0183 µM) |
| CC[C@H]1OC(=O)[C@H](C)[C@@H](OC2CC(C)(OC)C(O)C(C)O2)[C@H](C)[C@@H](OC2OC(C)CC(N(C)C)C2O)[C@](C)(O)C[C@@H](C)[C@H](NC(C)CCCN(CC)CC)[C@H](C)[C@@H](O)[C@]1(C)O (some centres not stated) | 8 µg/mL (≈ 9.13 µM) | 8 µg/mL (≈ 9.13 µM) | 41 mg/kg | 18 mg/kg | 31 mg/kg | 2 µg/mL (≈ 2.28 µM) | 0.5 µg/mL (≈ 0.571 µM) | 2 µg/mL (≈ 2.28 µM) | 0.5 µg/mL (≈ 0.571 µM) |
| CCCCCCCCCCCCN[C@@H]1[C@H](C)[C@@H](O)[C@](C)(O)[C@@H](CC)OC(=O)[C@H](C)[C@@H](OC2CC(C)(OC)C(O)C(C)O2)[C@H](C)[C@@H](OC2OC(C)CC(N(C)C)C2O)[C@](C)(O)C[C@H]1C (some centres not stated) | – | – | > 45 mg/kg | > 50 mg/kg | > 50 mg/kg | 4 µg/mL (≈ 4.43 µM) | 0.5 µg/mL (≈ 0.554 µM) | 4 µg/mL (≈ 4.43 µM) | 0.06 µg/mL (≈ 0.0664 µM) |
| CC[C@H]1OC(=O)[C@H](C)[C@@H](OC2CC(C)(OC)C(O)C(C)O2)[C@H](C)[C@@H](OC2OC(C)CC(N(C)C)C2O)[C@](C)(O)C[C@@H](C)[C@H](NCCC(C)CCCC(C)(C)OC)[C@H](C)[C@@H](O)[C@]1(C)O (some centres not stated) | 1 µg/mL (≈ 1.1 µM) | 1 µg/mL (≈ 1.1 µM) | > 46 mg/kg | 24 mg/kg | 25 mg/kg | 0.5 µg/mL (≈ 0.552 µM) | 0.015 µg/mL (≈ 0.0166 µM) | 0.25 µg/mL (≈ 0.276 µM) | – |
| C=CCCCCCCCCCN[C@@H]1[C@H](C)[C@@H](O)[C@](C)(O)[C@@H](CC)OC(=O)[C@H](C)[C@@H](OC2CC(C)(OC)C(O)C(C)O2)[C@H](C)[C@@H](OC2OC(C)CC(N(C)C)C2O)[C@](C)(O)C[C@H]1C (some centres not stated) | 2 µg/mL (≈ 2.25 µM) | 2 µg/mL (≈ 2.25 µM) | – | – | – | 2 µg/mL (≈ 2.25 µM) | 1 µg/mL (≈ 1.13 µM) | 1 µg/mL (≈ 1.13 µM) | – |
| CCCCN[C@@H]1[C@H](C)[C@@H](O)[C@](C)(O)[C@@H](CC)OC(=O)[C@H](C)[C@@H](OC2CC(C)(OC)C(O)C(C)O2)[C@H](C)[C@@H](OC2OC(C)CC(N(C)C)C2O)[C@](C)(O)C[C@H]1C (some centres not stated) | 1 µg/mL (≈ 1.26 µM) | 1 µg/mL (≈ 1.26 µM) | 15 mg/kg | 13 mg/kg | 13 mg/kg | 0.25 µg/mL (≈ 0.316 µM) | 0.06 µg/mL (≈ 0.0758 µM) | 0.25 µg/mL (≈ 0.316 µM) | 0.015 µg/mL (≈ 0.019 µM) |
| CCCCCCCN[C@@H]1[C@H](C)[C@@H](O)[C@](C)(O)[C@@H](CC)OC(=O)[C@H](C)[C@@H](OC2CC(C)(OC)C(O)C(C)O2)[C@H](C)[C@@H](OC2OC(C)CC(N(C)C)C2O)[C@](C)(O)C[C@H]1C (some centres not stated) | 1 µg/mL (≈ 1.2 µM) | 1 µg/mL (≈ 1.2 µM) | > 50 mg/kg | 33 mg/kg | 31 mg/kg | 0.25 µg/mL (≈ 0.3 µM) | 0.015 µg/mL (≈ 0.018 µM) | 0.25 µg/mL (≈ 0.3 µM) | 0.015 µg/mL (≈ 0.018 µM) |
| CC[C@H]1OC(=O)[C@H](C)[C@@H](OC2CC(C)(OC)C(O)C(C)O2)[C@H](C)[C@@H](OC2OC(C)CC(N(C)C)C2O)[C@](C)(O)C[C@@H](C)[C@H](N(C)C)[C@H](C)[C@@H](O)[C@]1(C)O (some centres not stated) | 2 µg/mL (≈ 2.62 µM) | 2 µg/mL (≈ 2.62 µM) | > 44 mg/kg | 44 mg/kg | 22 mg/kg | 4 µg/mL (≈ 5.24 µM) | 0.25 µg/mL (≈ 0.328 µM) | 2 µg/mL (≈ 2.62 µM) | – |
| CC[C@H]1OC(=O)[C@H](C)[C@@H](OC2CC(C)(OC)C(O)C(C)O2)[C@H](C)[C@@H](OC2OC(C)CC(N(C)C)C2O)[C@](C)(O)C[C@@H](C)[C@H](NC(C)C)[C@H](C)[C@@H](O)[C@]1(C)O (some centres not stated) | 2 µg/mL (≈ 2.57 µM) | 2 µg/mL (≈ 2.57 µM) | 32 mg/kg | 13 mg/kg | 13 mg/kg | 1 µg/mL (≈ 1.29 µM) | 0.25 µg/mL (≈ 0.322 µM) | 0.5 µg/mL (≈ 0.643 µM) | 0.12 µg/mL (≈ 0.154 µM) |
